Screens from PubChem BioAssay.
The list is not random: actives were taken first. Their share in the collection is about 4.3%.
RBBP9 inh: blocks human serine hydrolase RBBP9; inhibition, % at 7.94 µM; O75884; AID 1515; 220,000 compounds, 0.2% hits; recombinant RBBP9, FP-Rh probe fluorescence polarization;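 active = inhibition above the campaign mean of all tested compounds plus 3 SD, cut at about 14% in these data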;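 note: plate controls were DMSO wells with RBBP9 for no effect and wells lacking RBBP9 protein for full effect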
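Measured by – fluorescence polarization · Test system – RBBP9 protein · Input – 2.5 µM RBBP9 dispensing solution, before mixing · Measure – percent inhibition from mP, scaled between DMSO and no-protein wells · Benchmarks – DMSO-treated enzyme wells and wells lacking RBBP9 · Times – preincubation 30 min plus labeling 45 min at 25 °C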
ALR H2O2 inh: blocks human ALR sulfhydryl oxidase activity | P55789 | 290,000 compounds, 3.8% hits | inhibition, % (test concentration not listed) | purified ALR, DTT oxidation, H2O2 HRP-luminol luminescence;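 active = mean replicate inhibition above about 79%, with every replicate also reaching it, limit read from the data; inconclusive = only one of the two criteria met; inactive = mean below limit and not every replicate reaching it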
UBC13 polyUb: blocks human UBC13 polyubiquitin chain formation; AID 485273; 330,000 compounds, 0.47% hits; TR-FRET; inhibition, % at 20 µM; P61088; in the data active = inhibition above about 45%, passing the limit was not always enough; inconclusive = no clear call, values can overlap the other calls
PREPL inhibitor: inhibitors of human prolyl oligopeptidase-like enzyme PREPL; recombinant PREPL, fluorescence polarization activity-based probe; inhibition, % at 5.96 µM; 320,000 compounds, 0.68% hits; in the data active = inhibition above about 43%;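 note: 0% = enzyme with DMSO and 100% = wells lacking enzyme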
UBC9 SUMO inh: blocks human SUMOylation mediated by UBC9. inhibition, % at 35 µM. AID 2006. HTRF SUMOylation assay, SAE1/SAE2 + UBC9, in vitro. P63279. 290,000 compounds, 0.36% hits; in the data active = inhibition above about 50%, passing the limit was not always enough; inconclusive = no clear call, values can overlap the other calls
Rin1 Abl inh: inhibitors of human Rin1-Abl protein interaction; P00519+Q13671; TR-FRET Rin1/Abl binding, biochemical; inhibition, % at 7.35 µM; 360,000 compounds, 0.4% hits; AID 588664; in the data active = inhibition above about 5%, passing the limit was not always enough
RBBP9 inh conf: confirmation of human RBBP9 inhibitors; 410 compounds, 36% hits; shares compounds with RBBP9 inh; recombinant RBBP9, FP-Rh probe fluorescence polarization; inhibition, % at 7.94 µM; AID 1537;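 active = inhibition above the hit cutoff derived for the primary screen, cut at about 15% in these data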;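 note: 0% = RBBP9 with DMSO and 100% = wells lacking RBBP9 protein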
Starred values were filed as active, the others as inactive; ? = inconclusive; . = no result shown.

SMILES	RBBP9 inh	ALR H2O2 inh	UBC13 polyUb	PREPL inhibitor	UBC9 SUMO inh	Rin1 Abl inh	RBBP9 inh conf
NC(=O)COC(=O)C12CC3CC(CC(O)(C3)C1)C2	51*	-1	-1	12	-4	2	2
COc1ccc(CN(C(C)=O)c2cc(C)c([N+](=O)[O-])cc2OC)cc1OC	.	.	.	.	.	2	.
C=CCc1ccccc1OCC(O)CN1CCN(C(=O)OCC)CC1 (centres undefined)	-8	-2	1	8	-32	-2	.
CN(C)c1ccc(CNC(=O)CN(C)S(=O)(=O)c2cccc3cccnc23)cc1	-12	9	-2	4	-1	0	.
COc1ccc(S(=O)(=O)Nc2cccc3c2O[C@H](CN(C)C(=O)Nc2ccc4c(c2)OCO4)[C@@H](C)CN([C@H](C)CO)C3=O)cc1	.	-10	-2	12	.	0	.
CC(=O)Nc1ccc(CNc2nc(NC(C)C)nc3ccsc23)cc1	.	.	.	.	.	0	.
O=C(NNC(=S)NC(=O)c1ccccc1)c1ccc([N+](=O)[O-])cc1	.	99*	-22	25	-6	-2	.
Cc1nc2ccccc2c(=O)n1/N=C/c1c(O)ccc2oc3c(c12)CCCC3	19*	-20	0	-3	1	-1	5
Cc1nn(CC(=O)NCCCc2ccccc2)c(=O)c2cccn12	.	-4	0	0	16	0	.
Cc1nc2ncccn2c1-c1csc(Nc2ccc(N(C)C)cc2)n1	24*	.	.	.	-12	-3	21*
O=C(CSc1ccc2ccccc2n1)N/N=C/c1ccccc1O	.	-14	7	.	-8	-3	.
N#CC1=C(N)N=C(SCc2ccccc2)C(C(N)=O)C12CCCCC2 (centres undefined)	-7	-8	-2	17	10	-2	.
Cc1cccc(N2CCN(C(=O)Cn3sc4nc(C)cc(C)c4c3=O)CC2C)c1 (centres undefined)	19*	95*	-29	3	18	-2	34*
CC(=O)Nc1ccc(NC(=O)N2CCOCC2)cc1	.	.	.	.	.	0	.
CCCc1sc(N/N=C/c2ccccn2)nc1-c1ccc(F)cc1	2	1	-17	7	-33	-1	.
O=C(Nc1cccc(OC(F)(F)F)c1)c1cccc2c(-c3cccnc3)coc12	.	.	.	.	.	2	.
Cc1ccc2cc(CCNC(=O)c3cccs3)c(=O)[nH]c2c1	16*	.	-7	1	11	-1	11
O=C(COc1ccc2ccccc2c1)Nc1ccc(Cc2ccncc2)cc1	28*	-6	-2	-43	-26	-1	3
CN(C)S(=O)(=O)c1ccc(Cl)c(NC(=O)CN2C(=O)NC(C)(C3CC3)C2=O)c1 (centres undefined)	-7	-11	2	10	9	0	.
O=c1[nH]nc(CNc2ccc(O)cc2)c2ccccc12	17*	100*	-1	41	86	2	6
COc1ccc(CCNC(=O)C2CCN(Cc3nc(-c4ccc(Cl)cc4)oc3C)CC2)cc1OC	.	.	.	.	.	-4	.
COc1cccc(NC(=O)CN(C)C(=O)c2ccccn2)c1	.	-11	5	2	.	2	.
CCOc1ccc(S(=O)(=O)Nc2ccc(S(=O)(=O)N3CCCCC3)cc2)cc1	15*	-10	-2	8	25	-1	0
O=C(c1ccsc1)N1CCCC(Nc2cccc(F)c2)C1 (centres undefined)	.	53	5	15	-1	3	.
COC(=O)CC1C(=O)NCCN1C(=O)c1ccccc1 (centres undefined)	1	6	6	-1	-4	1	.
SMILES	RBBP9 inh	ALR H2O2 inh	UBC13 polyUb	PREPL inhibitor	UBC9 SUMO inh	Rin1 Abl inh	RBBP9 inh conf
C/C=C/CSc1nc2c(c(=O)[nH]c(=O)n2C)n1C(C)C	15*	-23	3	11	22	6	4
CCCCN(C)CCNC(=O)c1cc2c(-c3ccccc3F)nn(C)c2s1	.	.	29	-39	24	0	.
O=C(CCS(=O)(=O)c1ccc(Cl)cc1)NCCc1c[nH]c2ccccc12	-2	4	-6	-6	20	0	.
CC(C)(C)N1CCC1C(N)=O (centres undefined)	18*	-1	.	1	18	.	2
O=C(c1ccccc1)c1c(O)cc(-c2ccccc2)oc1=O	-5	1	1	6	10	2	.
CSc1ncc2[nH]c(C(O)c3ccccc3)nc2n1 (centres undefined)	.	.	.	.	.	-2	.
COc1ccc(-c2cc(-c3c(O)c(OC)c4occc4c3OC)[nH]n2)cc1OC	15*	25	10	51*	1	4	53*
CC(C)C(NC(=O)c1ccco1)C(=O)NC1CCCCCC1 (centres undefined)	.	-12	-2	-1	-6	-2	.
Cc1cccc(NS(=O)(=O)c2cc(NC(=O)CC(=O)c3ccc([N+](=O)[O-])cc3)ccc2C)c1	30*	.	.	.	23	.	16*
CC1(c2ccc(O)cc2)NC(=O)N(c2ccccc2)N1 (centres undefined)	-7	98*	8	3	-7	2	.
O=C(O)/C=C/C(=O)NC1CCC(CC2CCC(NC(=O)/C=C/C(=O)O)CC2)CC1 (centres undefined)	21*	-2	-1	17	-6	3	9
O=C(Cn1nnc2ccccc2c1=O)N1CCCc2ccccc21	16*	6	3	6	-8	3	-1
Cc1n[nH]c(=O)c2c(NC(=O)CSc3c(Cl)cccc3Cl)oc(C)c12	.	-17	-4	-10	.	4	.
O=C(NC(=S)NC1CCCCC1)c1ccc(F)cc1	.	5	-4	9	-19	1	.
CCOC(=O)C1CCN(c2nc(N)c3c(N)nc(SCC(=O)O)cc3c2C#N)CC1	17*	.	.	.	100*	-1	39*
O=C(NC(=S)Nc1cccc2cc(O)ccc12)c1ccco1	.	94*	0	14	9	-1	.
COc1cc(-c2cnc3c(NC(C)=O)cc(-c4ccccc4CN(C)C)cn23)cc(OC)c1OC	.	.	.	.	.	-1	.
COc1ccc(OC)c(NC(=O)c2cccnc2Sc2cc(C)ccc2C)c1	41*	-20	-18	3	-16	-3	2
CSc1ccccc1C(=O)C1CCCN(Cc2cnn(-c3ccccc3)c2)C1 (centres undefined)	18*	-13	6	-17	-1	1	0
CCCCN1C(=O)C(CC(=O)NCCN2CCOCC2)CC(C(=O)N(C(C)C)C(C)C)=C1C (centres undefined)	.	.	.	.	.	0	.
Oc1ccc(/C=N/NC2=NCCCCC2)cc1	16*	99*	-5	7	21	-3	12
COc1ccc(NC(=O)c2nc3nccc(C)n3n2)cn1	1	-5	-9	16	7	2	.
COc1cc(C(=O)NCCCn2ccnc2)cc(OC)c1OC	14*	-7	7	-5	0	1	0
CC1=C(C(=O)OC2CCCCC2)C(c2ccccc2)NC(=O)N1 (centres undefined)	.	97*	0	4	20	-1	.
COCCN(Cc1ccccc1)C(=O)C1CCN(S(=O)(=O)c2ccc3c(c2)OCCO3)CC1	.	.	14	10	.	-1	.
